A value given as a limit tells only on which side of the number the result lay.

Experiment [1] deals with Cavia porcellus. Nature of the experiment: The compound (100umol/kg, sc) was tested for hypothermic response for 60 mins and in Guinea pig. The class given is functional. The procedure, abridged: (§1)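 Guinea pigs dosed subcutaneously. Body temperature change read at 30 and 60 min after dosing. Response given as the difference in °C from vehicle-treated controls, as mean ± SEM, n = 4-5 per group. Significance tested against vehicle.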

Experiment [2] concerns the target 5-hydroxytryptamine receptor 1B (Gorilla gorilla, UniProt Q9N2B7). Kind of experiment: The compound was tested for CNS binding affinity towards 5-hydroxytryptamine 1B receptor from cloned gorilla membranes expressed in cultured HEK 293 cells. The class given is cell-based, HEK293.
In experiment [3] the target is T1, D(2) dopamine receptor (Homo sapiens, UniProt P14416). Nature of the experiment: The compound was tested for CNS binding affinity towards Dopamine receptor D2 from cloned Human membranes. An outline of the steps: (§2)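 Radioligand binding on membranes from cloned human receptors (5-HT1A, 5-HT2A, D2, D4). Ki values reported.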
Experiment [4] concerns the target T2, 5-hydroxytryptamine receptor 1A (Homo sapiens, UniProt P08908).
T2 sequence (P08908 whole entry): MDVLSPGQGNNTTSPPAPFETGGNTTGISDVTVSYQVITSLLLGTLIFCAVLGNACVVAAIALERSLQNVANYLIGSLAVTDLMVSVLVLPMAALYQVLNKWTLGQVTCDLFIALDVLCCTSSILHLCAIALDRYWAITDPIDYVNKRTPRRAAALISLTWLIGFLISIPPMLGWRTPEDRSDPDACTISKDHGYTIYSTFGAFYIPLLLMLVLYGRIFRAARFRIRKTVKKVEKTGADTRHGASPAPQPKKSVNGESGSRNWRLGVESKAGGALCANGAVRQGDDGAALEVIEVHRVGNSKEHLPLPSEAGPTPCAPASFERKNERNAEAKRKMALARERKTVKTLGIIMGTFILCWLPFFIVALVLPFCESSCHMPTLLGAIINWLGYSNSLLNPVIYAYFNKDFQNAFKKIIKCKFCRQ
Kind of experiment: The compound was tested for CNS binding affinity towards 5-hydroxytryptamine 1A receptor from cloned Human membranes. The procedure, abridged:
as §2

Experiment [5] concerns Cavia porcellus. Kind of experiment: The compound (25umol/kg, sc) was tested for hypothermic response for 30 mins in Guinea pig. Type of experiment: functional. The procedure, abridged: as §1
Experiment [6] addresses T3, D(4) dopamine receptor (Homo sapiens, UniProt P21917).
T3 sequence (P21917 whole entry): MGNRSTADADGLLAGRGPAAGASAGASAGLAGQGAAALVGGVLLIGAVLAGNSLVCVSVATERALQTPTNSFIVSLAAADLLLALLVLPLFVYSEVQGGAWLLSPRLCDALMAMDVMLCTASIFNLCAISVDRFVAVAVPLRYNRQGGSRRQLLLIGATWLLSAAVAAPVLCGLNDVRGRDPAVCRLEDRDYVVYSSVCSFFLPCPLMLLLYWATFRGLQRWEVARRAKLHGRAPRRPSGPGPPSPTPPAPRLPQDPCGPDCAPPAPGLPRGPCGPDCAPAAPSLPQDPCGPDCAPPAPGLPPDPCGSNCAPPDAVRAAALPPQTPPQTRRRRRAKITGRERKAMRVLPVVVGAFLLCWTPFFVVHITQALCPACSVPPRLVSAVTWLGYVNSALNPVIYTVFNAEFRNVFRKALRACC
Nature of the experiment: The compound was tested for CNS binding affinity towards Dopamine receptor D4 from cloned Human membranes. An outline of the steps: as §2

The test system of experiment [7] is Cavia porcellus. Nature of the experiment: The compound (50umol/kg, sc) was tested for hypothermic response for 60 mins and in Guinea pig. The class given is functional. The procedure, abridged:
as §1

Experiment [8] concerns Cavia porcellus. Nature of the experiment: The compound (25umol/kg, sc) was tested for hypothermic response for 60 mins and in Guinea pig. Type of experiment: functional. An outline of the steps: as §1
Experiment [9] has as its system Cavia porcellus. Nature of the experiment: The compound (100umol/kg, sc) was tested for hypothermic response for 30 mins in Guinea pig. The class given is functional. The procedure, abridged:
as §1

Experiment [10] deals with T4, 5-hydroxytryptamine receptor 2A (Homo sapiens, UniProt P28223). Nature of the experiment: The compound was tested for CNS binding affinity towards 5-hydroxytryptamine 2A receptor from cloned Human membranes.
Experiment [11] has as its system Cavia porcellus. Nature of the experiment: The compound (50umol/kg, sc) was tested for hypothermic response for 30 mins in Guinea pig. Type of experiment: functional. The procedure, abridged: as §1
For experiment [12], the target named is T3, D(4) dopamine receptor. Kind of experiment: The compound was tested for CNS binding affinity towards Dopamine receptor D4 from cloned Human membranes. An outline of the steps:
as §2

The target of experiment [13] is T2, 5-hydroxytryptamine receptor 1A. Nature of the experiment: The compound was tested for CNS binding affinity towards 5-hydroxytryptamine 1A receptor from cloned Human membranes. An outline of the steps:
as §2

The target in experiment [14] is T1, D(2) dopamine receptor. Kind of experiment: The compound was tested for CNS binding affinity towards Dopamine receptor D2 from cloned Human membranes. The procedure, abridged:
as §2

The subject of experiment [15] is Cavia porcellus. Kind of experiment: The compound (25umol/kg, sc) was tested for hypothermic response for 60 mins in Guinea pig. Type of experiment: functional. The procedure, abridged:
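Guinea pigs received compound subcutaneously (doses 25–100 μmol/kg across groups), and body temperature change was read at 30 and 60 min after dosing. The hypothermic response is the difference in °C from vehicle-treated controls, reported as mean ± SEM (n = 4–5), with significance tested against vehicle.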

The target in experiment [16] is T3, D(4) dopamine receptor. Kind of experiment: The compound was tested for CNS binding affinity towards Dopamine receptor D4 from cloned Human membranes; Inactive.
Experiment [17] has as its target T4, 5-hydroxytryptamine receptor 2A. Nature of the experiment: The compound was tested for CNS binding affinity towards 5-hydroxytryptamine 2A receptor from cloned Human membranes. The procedure, abridged:
as §2

Sequence of 5-hydroxytryptamine receptor 1B (Q9N2B7 whole entry): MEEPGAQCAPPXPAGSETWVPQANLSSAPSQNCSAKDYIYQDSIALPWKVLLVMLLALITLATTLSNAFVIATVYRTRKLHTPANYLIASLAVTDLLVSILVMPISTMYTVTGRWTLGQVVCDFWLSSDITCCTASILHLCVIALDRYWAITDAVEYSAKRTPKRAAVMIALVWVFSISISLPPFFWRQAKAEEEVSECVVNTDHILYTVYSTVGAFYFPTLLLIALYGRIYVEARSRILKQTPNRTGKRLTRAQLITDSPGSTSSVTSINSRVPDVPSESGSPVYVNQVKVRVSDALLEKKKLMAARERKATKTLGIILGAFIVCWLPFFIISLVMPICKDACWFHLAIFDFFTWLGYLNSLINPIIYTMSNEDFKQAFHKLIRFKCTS
T1 sequence (P14416 whole entry): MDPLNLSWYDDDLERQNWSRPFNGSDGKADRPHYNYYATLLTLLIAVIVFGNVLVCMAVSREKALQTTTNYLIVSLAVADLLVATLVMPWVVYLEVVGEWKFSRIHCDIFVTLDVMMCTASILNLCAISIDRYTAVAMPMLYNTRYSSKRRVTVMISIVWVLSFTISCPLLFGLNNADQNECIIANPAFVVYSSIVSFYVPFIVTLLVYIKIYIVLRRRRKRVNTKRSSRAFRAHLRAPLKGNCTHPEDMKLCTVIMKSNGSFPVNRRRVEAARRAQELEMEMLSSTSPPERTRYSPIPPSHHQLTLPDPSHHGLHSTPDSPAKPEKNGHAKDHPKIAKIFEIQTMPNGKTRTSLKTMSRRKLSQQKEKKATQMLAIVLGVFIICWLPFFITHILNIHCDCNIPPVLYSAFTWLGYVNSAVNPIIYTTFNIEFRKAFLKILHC
T4 sequence (P28223 whole entry): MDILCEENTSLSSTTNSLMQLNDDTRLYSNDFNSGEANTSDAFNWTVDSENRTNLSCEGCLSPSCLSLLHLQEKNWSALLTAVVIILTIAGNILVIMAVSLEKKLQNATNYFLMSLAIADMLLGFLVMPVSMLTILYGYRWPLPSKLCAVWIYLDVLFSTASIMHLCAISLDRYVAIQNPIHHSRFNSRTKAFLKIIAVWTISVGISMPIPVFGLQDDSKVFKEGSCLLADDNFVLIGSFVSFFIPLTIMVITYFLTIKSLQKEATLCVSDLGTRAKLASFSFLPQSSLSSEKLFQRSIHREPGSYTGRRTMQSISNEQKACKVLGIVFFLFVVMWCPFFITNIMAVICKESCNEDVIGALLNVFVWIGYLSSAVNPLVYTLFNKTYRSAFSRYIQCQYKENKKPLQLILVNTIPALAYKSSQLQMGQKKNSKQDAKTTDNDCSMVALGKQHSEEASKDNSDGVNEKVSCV

Regarding `CNC(=O)c1ccc2c(c1)CCO[C@H]2CCN1CCN(c2ccc(OC)cc2)CC1`, the Hypothermic effect in the experiment on Cavia porcellus [1] was -1.52 °C; in the experiment with Cavia porcellus [5], -0.8 °C; in the experiment on Cavia porcellus [7] it was -2.34 °C; with Cavia porcellus [8], -0.54 °C; in the experiment with Cavia porcellus [9] it was -1.38 °C; in the experiment with Cavia porcellus [11] it was -1.84 °C. For the same compound, the inhibition constant (Ki) was 5.78 µM in [2]; 0.241 µM on D(2) dopamine receptor [3]; 1.09 µM in experiment [4]; more than 3.7 µM on D(4) dopamine receptor [6]; 0.168 µM in experiment [10].

As for `COc1ccc(N2CCN(CCC3OCCc4cc(C(N)=O)ccc43)CC2)cc1` (configuration not stated), the inhibitory constant (Ki) in experiment [2] is 5.86 µM; at D(4) dopamine receptor [12], 1.05 µM; in experiment [13] it was 2.46 µM; on D(2) dopamine receptor [14], 0.348 µM.

In the case of `COc1ccc(N2CCN(CCC3OCCc4ccccc43)CC2)cc1` (configuration not stated), the Ki in [2] amounted to 7.24 µM; at D(2) dopamine receptor [3] it was 1.43 µM; in experiment [4], 0.899 µM; on D(4) dopamine receptor [6] it was 0.0024 µM; in [10] it was 0.076 µM.

On to `CNS(=O)(=O)Cc1ccc2[nH]cc(CCN(C)C)c2c1`, for which the inhibition constant (Ki) was more than 0.218 µM on D(2) dopamine receptor [3] and “Not Active” on D(4) dopamine receptor [16]. This compound also had a Hypothermic effect in the experiment on Cavia porcellus [15] of -0.14.

For the compound `COc1ccc(N2CCN(CC[C@H]3OCCc4cc(C(N)=O)ccc43)CC2)cc1`, the Ki was 26 µM in experiment [2], 0.386 µM on D(2) dopamine receptor [3] and more than 3.36 µM in [4].

Turning to `COc1ccc(N2CCN(CC[C@@H]3OCCc4cc(C(N)=O)ccc43)CC2)cc1`, the inhibition constant (Ki) in experiment [2] was 3.02 µM; at D(2) dopamine receptor [3], 0.325 µM; in experiment [4] it was 0.967 µM; at D(4) dopamine receptor [16], “Not Active”. For the same compound, the Hypothermic effect in the experiment with Cavia porcellus [7] was -1.14 °C; with Cavia porcellus [11] it was -1.42 °C.

Regarding `CNC(=O)c1ccc2c(c1)CCO[C@@H]2CCN1CCN(c2ccc(OC)cc2)CC1`, the Ki in experiment [17] is 0.586 µM; in [2], 150 µM; at D(2) dopamine receptor [3], 0.158 µM; in [4], more than 3.36 µM; on D(4) dopamine receptor [16] it was “Not Active”.

What is called Ki is a measure of affinity in units of concentration, obtained from inhibition or displacement. A low value points to tighter binding.
